Values joined by “and” are separate entries in the source; they are usually repeats but may differ in a detail not shown here. Equal entries are not always repeated.
system: HEK-293T; experiment: Multiplex assay against HEK293T; assay type: toxicity, cell-based; settings: human, 12 h, 1 µM, compound concentration 1 uM
Method in brief: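 Compound was added to live cells that had been stained at seeding with Hoechst33342, BioTracker Green Microtubule Cytoskeleton Dye, MitoTracker Red and Annexin V Alexa Fluor 680, and imaging followed on a CQ1 microscope at 37°C and 5% CO2. CellPathfinder machine-learning gating divided cells into Hoechst high-intensity objects or normal cells, normal cells into healthy, pyknosed or fragmented nuclei, and pyknosed cells into mitotic or apoptotic. Tubulin, mitochondrial-mass and membrane-permeability phenotypes are per cents of healthy-nucleus cells.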

Structure (SMILES)	Population Apoptotic (%)	Population Fragmented Nuclei (%)	Population Healthy Nuclei (%)	Population Hoechst High Intensity Objects (%)	Population Membrane Permeable-Phenotype (%)	Population Mitochondria Different-Phenotype (%)	Population Mitotic Cells (%)	Population Normal (%)	Population Pyknosed Nuclei (%)	Population Tubulin-Different-Phenotype (%)
CC(C)(C)c1ccc(CSc2cnn(C(C)(C)C)c(=O)c2Cl)cc1 [PYRIDABEN]	51% and 28%	7% and 6%	78% and 83%	12% and 8%	0%	51% and 63%	48% and 71%	87% and 91%	14% and 10%	34% and 30%
O=C(Nc1ccccc1Br)N[C@@H]1CCN(c2ccc(C(F)(F)F)cn2)C1 [SB-705498]	7.52% and 7.03%	0.88% and 1.23%	–	0.29% and 0%	0.99% and 0%	31.53% and 18.75%	92.48% and 92.97%	99.71% and 100%	39.23% and 79.01%	–

same assay, conditions: human, 12 h, 1 µM, compound concentration 1 uM

Structure (SMILES)	Total Cell Count
CC(C)(C)c1ccc(CSc2cnn(C(C)(C)C)c(=O)c2Cl)cc1 [PYRIDABEN]	299 and 306
O=C(Nc1ccccc1Br)N[C@@H]1CCN(c2ccc(C(F)(F)F)cn2)C1 [SB-705498]	340 and 162

same assay, conditions: human, 12 h, 10 µM, compound concentration 10 uM

Structure (SMILES)	Population Apoptotic (%)	Population Fragmented Nuclei (%)	Population Healthy Nuclei (%)	Population Hoechst High Intensity Objects (%)	Population Membrane Permeable-Phenotype (%)	Population Mitochondria Different-Phenotype (%)	Population Mitotic Cells (%)	Population Normal (%)	Population Pyknosed Nuclei (%)	Population Tubulin-Different-Phenotype (%)
CC(C)(C)c1ccc(CSc2cnn(C(C)(C)C)c(=O)c2Cl)cc1 [PYRIDABEN]	56% and 62%	6% and 8%	77% and 74%	11% and 17%	0%	75% and 81%	44% and 37%	88% and 82%	15% and 16%	55% and 38%
O=C(Nc1ccccc1Br)N[C@@H]1CCN(c2ccc(C(F)(F)F)cn2)C1 [SB-705498]	12.68% and 20.16%	2.69% and 4.05%	–	1.52% and 0%	0.9% and 7.69%	31.53% and 23.08%	87.32% and 79.84%	98.48% and 100%	54.62% and 87.16%	17.12% and 46.15%

same assay, conditions: human, 12 h, 10 µM, compound concentration 10 uM

Structure (SMILES)	Total Cell Count
CC(C)(C)c1ccc(CSc2cnn(C(C)(C)C)c(=O)c2Cl)cc1 [PYRIDABEN]	359 and 236
O=C(Nc1ccccc1Br)N[C@@H]1CCN(c2ccc(C(F)(F)F)cn2)C1 [SB-705498]	264 and 148

same assay, conditions: human, 24 h, 1 µM, compound concentration 1 uM

Structure (SMILES)	Population Apoptotic (%)	Population Fragmented Nuclei (%)	Population Healthy Nuclei (%)	Population Hoechst High Intensity Objects (%)	Population Membrane Permeable-Phenotype (%)	Population Mitochondria Different-Phenotype (%)	Population Mitotic Cells (%)	Population Normal (%)	Population Pyknosed Nuclei (%)	Population Tubulin-Different-Phenotype (%)
CC(C)(C)c1ccc(CSc2cnn(C(C)(C)C)c(=O)c2Cl)cc1 [PYRIDABEN]	33% and 35%	7%	80% and 83%	9% and 8%	0%	37% and 43%	66% and 64%	90% and 91%	11% and 8%	27% and 22%
O=C(Nc1ccccc1Br)N[C@@H]1CCN(c2ccc(C(F)(F)F)cn2)C1 [SB-705498]	16.92% and 17.07%	1.6% and 1.17%	75.22% and 26.9%	0.18% and 0%	2.37% and 2.17%	11.37% and 2.17%	83.08% and 82.93%	99.82% and 100%	–	10.9% and 6.52%

same assay, conditions: human, 24 h, 1 µM, compound concentration 1 uM

Structure (SMILES)	Total Cell Count
CC(C)(C)c1ccc(CSc2cnn(C(C)(C)C)c(=O)c2Cl)cc1 [PYRIDABEN]	373 and 370

same assay, conditions: human, 24 h, 10 µM, compound concentration 10 uM

Structure (SMILES)	Population Apoptotic (%)	Population Fragmented Nuclei (%)	Population Healthy Nuclei (%)	Population Hoechst High Intensity Objects (%)	Population Membrane Permeable-Phenotype (%)	Population Mitochondria Different-Phenotype (%)	Population Mitotic Cells (%)	Population Normal (%)	Population Pyknosed Nuclei (%)	Population Tubulin-Different-Phenotype (%)
CC(C)(C)c1ccc(CSc2cnn(C(C)(C)C)c(=O)c2Cl)cc1 [PYRIDABEN]	44% and 46%	7% and 8%	79% and 70%	10% and 23%	0	68% and 65%	55% and 53%	89% and 76%	12% and 21%	52% and 25%
O=C(Nc1ccccc1Br)N[C@@H]1CCN(c2ccc(C(F)(F)F)cn2)C1 [SB-705498]	24.63% and 21.09%	1.27% and 4.24%	–	0%	0	24.71% and 20%	75.37% and 78.91%	100%	34.01% and 77.58%	37.65% and 16.67%

same assay, conditions: human, 24 h, 10 µM, compound concentration 10 uM

Structure (SMILES)	Total Cell Count
CC(C)(C)c1ccc(CSc2cnn(C(C)(C)C)c(=O)c2Cl)cc1 [PYRIDABEN]	386 and 252
O=C(Nc1ccccc1Br)N[C@@H]1CCN(c2ccc(C(F)(F)F)cn2)C1 [SB-705498]	394 and 165

same assay, conditions: human, 48 h, 1 µM, compound concentration 1 uM

Structure (SMILES)	Population Apoptotic (%)	Population Fragmented Nuclei (%)	Population Healthy Nuclei (%)	Population Hoechst High Intensity Objects (%)	Population Membrane Permeable-Phenotype (%)	Population Mitochondria Different-Phenotype (%)	Population Mitotic Cells (%)	Population Normal (%)	Population Pyknosed Nuclei (%)	Population Tubulin-Different-Phenotype (%)
CC(C)(C)c1ccc(CSc2cnn(C(C)(C)C)c(=O)c2Cl)cc1 [PYRIDABEN]	19% and 30%	11% and 9%	80% and 84%	5% and 4%	0%	25% and 21%	80% and 69%	94% and 95%	7% and 6%	14% and 13%
O=C(Nc1ccccc1Br)N[C@@H]1CCN(c2ccc(C(F)(F)F)cn2)C1 [SB-705498]	9.6% and 17.81%	2.88% and 0.56%	86.22% and 58.66%	0%	6.98% and 0.95%	12.34% and 27.62%	90.4% and 82.19%	100%	–	–

same assay, conditions: human, 48 h, 1 µM, compound concentration 1 uM

Structure (SMILES)	Total Cell Count
CC(C)(C)c1ccc(CSc2cnn(C(C)(C)C)c(=O)c2Cl)cc1 [PYRIDABEN]	585 and 522

same assay, conditions: human, 48 h, 10 µM, compound concentration 10 uM

Structure (SMILES)	Population Apoptotic (%)	Population Fragmented Nuclei (%)	Population Healthy Nuclei (%)	Population Hoechst High Intensity Objects (%)	Population Membrane Permeable-Phenotype (%)	Population Mitochondria Different-Phenotype (%)	Population Mitotic Cells (%)	Population Normal (%)	Population Pyknosed Nuclei (%)	Population Tubulin-Different-Phenotype (%)
CC(C)(C)c1ccc(CSc2cnn(C(C)(C)C)c(=O)c2Cl)cc1 [PYRIDABEN]	48% and 64%	8% and 13%	79% and 71%	11% and 14%	0%	59% and 48%	51% and 35%	88% and 85%	12% and 14%	43% and 28%
O=C(Nc1ccccc1Br)N[C@@H]1CCN(c2ccc(C(F)(F)F)cn2)C1 [SB-705498]	–	1.84% and 0.57%	83.54% and 53.41%	0%	4.13% and 5.32%	29.2% and 45.74%	95.28% and 80.25%	100%	–	–

same assay, conditions: human, 48 h, 10 µM, compound concentration 10 uM

Structure (SMILES)	Total Cell Count
CC(C)(C)c1ccc(CSc2cnn(C(C)(C)C)c(=O)c2Cl)cc1 [PYRIDABEN]	424 and 290

Reference: ChEMBL document CHEMBL5724801, “EUbOPEN Chemogenomics Library - Multiplex” (2024)
